The results in this text go back to ChEMBL document CHEMBL2331120, “Evidence for the analgesic activity of resveratrol in acute models of nociception in mice” (2013).

By inhibition in vivo is commonly meant the percentage by which the read-out fell short of the control.

Activity calls are given as the source filed them.

Assay [1] has as its system Mus musculus. In words: Antinociceptive activity in Swiss mouse assessed as inhibition of capsaicin-induced increase of c-Fos expression in brain cortex at 100 mg/kg, po by immunohistochemistry analysis. Type of assay: functional, organism-based. Also noted: dose 100 mg/kg. An outline of the steps:
(§1)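 Swiss mice, 30 to 35 g, dosed 100 mg/kg po 30 min before ipl capsaicin (1.6 μg in 20 μL per paw). Spinal cord and brain taken 60 min later and fixed in buffered formalin. Sections stained with rabbit anti-c-Fos or anti-COX-2 (1:1000) overnight at room temperature, then biotinylated secondary, ABC and nickel-enhanced DAB. Read-out is positive area per field. Four animals per group.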

Assay [2] deals with Mus musculus. In words: Antinociceptive activity in Swiss mouse assessed as inhibition of glutamate-induced increase of c-Fos expression in brain cortex at 100 mg/kg, po by immunohistochemistry analysis. Type of assay: functional, organism-based. Also noted: dose 100 mg/kg. An outline of the steps:
(§2)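 Swiss mice dosed 100 mg/kg po 30 min before ipl glutamate (10 μmol per paw). Spinal cord and brain excised 60 min later and formalin-fixed. Sections immunostained with rabbit anti-c-Fos (1:1000) overnight at room temperature, then biotinylated secondary, ABC and nickel-enhanced DAB. Positive area per field quantified. Four animals per group.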

Assay [3] concerns Mus musculus. In words: Antinociceptive activity in Swiss mouse assessed as inhibition of capsaicin-induced spontaneous nociception at 150 ug/site, administered as intrathecally. Type of assay: functional. An outline of the steps: (§3)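 Mice given intrathecal dose in 5 μL 10 min before intraplantar capsaicin (1.6 μg/paw, 20 μL). Time spent licking the paw recorded for 5 min. Saline-treated controls. Eight animals per group. Percent inhibition averaged across individual experiments.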

Assay [4] deals with Mus musculus. In words: Antinociceptive activity in Swiss mouse assessed as inhibition of glutamate-induced spontaneous nociception at 200 ug/site, administered as intraplantarly. Type of assay: functional. An outline of the steps:
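Compound co-injected intraplantarly (200 μg/paw) with glutamate (10 μmol/paw, 20 μL) into the right hindpaw of Swiss mice. Licking of the injected paw timed over 15 min. Saline controls. n = 8 per group.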

The subject of assay [5] is Mus musculus. Put plainly: Antinociceptive activity in Swiss mouse assessed as inhibition of capsaicin-induced spontaneous nociception at 200 ug/site, administered as intraplantarly. Type of assay: functional, organism-based. An outline of the steps: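 Given 200 μg/paw intraplantar, co-injected with capsaicin (1.6 μg in 20 μL) into the right hindpaw of Swiss mice. Time spent licking the injected paw recorded over 5 min. Saline controls. Eight animals per group.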

The subject of assay [6] is Mus musculus. Put plainly: Antinociceptive activity in Swiss mouse assessed as inhibition of capsaicin-induced spontaneous nociception at 300 ug/site, administered as intrathecally. It counts as functional. An outline of the steps: as §3
The subject of assay [7] is Mus musculus. In words: Antinociceptive activity in Swiss mouse assessed as inhibition of glutamate-induced spontaneous nociception at 300 ug/site, administered as intrathecally. It counts as functional, organism-based. An outline of the steps:
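Given intrathecally at 300 μg/site in 5 μL, 10 min before ipl glutamate (10 μmol per paw, in 20 μL) in Swiss mice. Paw-licking time recorded over 15 min. Saline controls. Eight animals per group.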

The subject of assay [8] is Mus musculus. Put plainly: Antinociceptive activity in Swiss mouse assessed as inhibition of glutamate-induced increase of COX2 expression in spinal cord and cortex brain section at 100 mg/kg, po.
Assay [9] deals with Mus musculus. Put plainly: Antinociceptive activity in Swiss mouse assessed as inhibition of capsaicin-induced increase of c-Fos expression in L3-L6 spinal segments at 100 mg/kg, po by immunohistochemistry analysis. It counts as functional, organism-based. Also noted: dose 100 mg/kg. An outline of the steps: as §1
Assay [10] deals with Mus musculus. In words: Antinociceptive activity in Swiss mouse assessed as inhibition of capsaicin-induced biting behavior at 300 ug/site, administered intrathecally. It counts as functional, organism-based. An outline of the steps: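 Swiss mice, 30 to 35 g. Given 300 μg/site it, in 5 μL, co-injected with capsaicin (6.4 μg in 5 μL) into the subdural space at L5−L6. Biting is scored as single head movements directed at the flanks or hind limbs that contact the snout. Controls got saline. Eight animals per group.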

In assay [11] the test system is Mus musculus. In words: Antinociceptive activity in Swiss mouse assessed as inhibition of capsaicin-induced spontaneous nociception at 300 ug/site, icv. It counts as functional. An outline of the steps: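 Intracerebroventricular injection (300 μg/site in 5 μL) 10 min before capsaicin (1.6 μg in 20 μL) into the right hindpaw plantar surface of Swiss mice. Paw-licking time (s) measured over 5 min against saline controls. n = 8. Inhibition calculated as the mean of per-experiment values.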

The test system of assay [12] is Mus musculus. In words: Antinociceptive activity in Swiss mouse assessed as inhibition of glutamate-induced biting behavior at 300 ug/site, administered intrathecally. It counts as functional. An outline of the steps:
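Glutamate (30 μg in 5 μL) injected intrathecally into the subdural space at L5–L6, co-injected with compound (300 μg in 5 μL, it). Biting was scored, defined as a head movement toward the flanks or hind limbs ending in snout contact. Saline controls. Eight mice per group.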

The subject of assay [13] is Mus musculus. Put plainly: Antinociceptive activity in Swiss mouse assessed as inhibition of glutamate-induced spontaneous nociception at 300 ug/site, icv. Type of assay: functional, organism-based. An outline of the steps: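 Dosed icv at 300 μg/site in 5 μL, 10 min before glutamate (10 μmol/paw, ipl). Licking of the injected paw timed for 15 min in Swiss mice, against saline controls. Eight animals per group.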

In assay [14] the test system is Mus musculus. Put plainly: Antinociceptive activity in Swiss mouse assessed as inhibition of capsaicin-induced spontaneous nociception at 50 mg/kg, po. Type of assay: functional. An outline of the steps:
(§4)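 Swiss mice (30 to 35 g) acclimatized in observation chambers, then dosed orally 30 min before intraplantar capsaicin (1.6 μg in 20 μL, right hindpaw). Time spent licking the injected paw scored over 5 min. Saline controls on the same schedule. n = 8 per group. Percent inhibition taken as the mean of individual experiments.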

In assay [15] the test system is Mus musculus. Put plainly: Antinociceptive activity in Swiss mouse assessed as inhibition of capsaicin-induced spontaneous nociception at 600 ug/site, administered as intrathecally. Type of assay: functional. An outline of the steps: as §3
Assay [16] relates to Mus musculus. Put plainly: Antinociceptive activity in Swiss mouse assessed as inhibition of glutamate-induced spontaneous nociception at 100 mg/kg, po. It counts as functional. An outline of the steps:
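Oral pretreatment 30 min before intraplantar glutamate (10 μmol/paw, 20 μL) into the right hindpaw. Mice observed individually for 15 min for time spent licking the injected paw. Saline controls. Eight animals per group. Percent inhibition taken as the mean of individual experiments.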

Assay [17] relates to Mus musculus. Put plainly: Antinociceptive activity in Swiss mouse assessed as inhibition of capsaicin-induced increase of COX2 expression in brain cortex at 100 mg/kg, po by Western blotting. It counts as functional, organism-based. Also noted: dose 100 mg/kg. An outline of the steps:
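Mice dosed 100 mg/kg po or given saline, then capsaicin 1.6 μg/paw ipl. Cortex homogenized in hypotonic HEPES buffer with protease inhibitors plus Nonidet P-40. 20 μg protein run on 10% SDS-PAGE. Blot probed 12 h with anti-COX-2 (1:250), then HRP secondary. Bands by chemiluminescence and densitometry, normalized to β-actin. Four animals per group.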
Background: In western blotting, separated proteins are transferred to a membrane and probed.

Assay [18] has as its system Mus musculus. Put plainly: Antinociceptive activity in Swiss mouse assessed as inhibition of glutamate-induced increase of c-Fos expression in L3-L6 spinal segments at 100 mg/kg, po by immunohistochemistry analysis. Also noted: dose 100 mg/kg. It counts as functional, organism-based. An outline of the steps: as §2
The subject of assay [19] is Mus musculus. Put plainly: Antinociceptive activity in Swiss mouse assessed as inhibition of capsaicin-induced spontaneous nociception at 100 mg/kg, po. It counts as functional. An outline of the steps:
as §4

Assay [20] relates to Mus musculus. In words: Antinociceptive activity in Swiss mouse assessed as inhibition of capsaicin-induced increase of COX2 expression in L3-L6 spinal segments and cerebral cortex at 100 mg/kg, po by immunohistochemistry analysis. Type of assay: functional, organism-based. Also noted: dose 100 mg/kg. An outline of the steps: as §1

With `Oc1ccc(/C=C/c2cc(O)cc(O)c2)cc1` [RESVERATROL], the inhibition result in assay [1], in assay [2], in [5], in assay [7], in [8] and in assay [10] was “inactive” throughout. The inhibition entry in assay [13] and in [18] was “inactive” each time. The “inhibition (INH)” value came to 33% in [3]; 33% in assay [4]; 44% in assay [6]; 87% in [11]; 74% in assay [12]; 36% in assay [15]. For the same compound, the inhibition entry in [9], in assay [17] and in assay [20] was “Active” each time. For the same compound, in assay [14], the inhibition in vivo at 50 mg/kg stood at 29%. The inhibition in vivo at 100 mg/kg in [16] is 39%; in assay [19], 36%.
